Source: PubChem
NSD2 HMT inh – NSD2 histone methyltransferase inhibitors, primary screen, biochemical, AlphaScreen, single concentration, set 2; AID 743445, 2014; inhibition, % at 12.5 µM; Histone-lysine N-methyltransferase NSD2 (Homo sapiens), O96028; NSD2 peptide methylation, 120 min; 310,000 tested, 0.54% active; in the data active = inhibition above about 50%
Target sequence (O96028 whole entry, looked up): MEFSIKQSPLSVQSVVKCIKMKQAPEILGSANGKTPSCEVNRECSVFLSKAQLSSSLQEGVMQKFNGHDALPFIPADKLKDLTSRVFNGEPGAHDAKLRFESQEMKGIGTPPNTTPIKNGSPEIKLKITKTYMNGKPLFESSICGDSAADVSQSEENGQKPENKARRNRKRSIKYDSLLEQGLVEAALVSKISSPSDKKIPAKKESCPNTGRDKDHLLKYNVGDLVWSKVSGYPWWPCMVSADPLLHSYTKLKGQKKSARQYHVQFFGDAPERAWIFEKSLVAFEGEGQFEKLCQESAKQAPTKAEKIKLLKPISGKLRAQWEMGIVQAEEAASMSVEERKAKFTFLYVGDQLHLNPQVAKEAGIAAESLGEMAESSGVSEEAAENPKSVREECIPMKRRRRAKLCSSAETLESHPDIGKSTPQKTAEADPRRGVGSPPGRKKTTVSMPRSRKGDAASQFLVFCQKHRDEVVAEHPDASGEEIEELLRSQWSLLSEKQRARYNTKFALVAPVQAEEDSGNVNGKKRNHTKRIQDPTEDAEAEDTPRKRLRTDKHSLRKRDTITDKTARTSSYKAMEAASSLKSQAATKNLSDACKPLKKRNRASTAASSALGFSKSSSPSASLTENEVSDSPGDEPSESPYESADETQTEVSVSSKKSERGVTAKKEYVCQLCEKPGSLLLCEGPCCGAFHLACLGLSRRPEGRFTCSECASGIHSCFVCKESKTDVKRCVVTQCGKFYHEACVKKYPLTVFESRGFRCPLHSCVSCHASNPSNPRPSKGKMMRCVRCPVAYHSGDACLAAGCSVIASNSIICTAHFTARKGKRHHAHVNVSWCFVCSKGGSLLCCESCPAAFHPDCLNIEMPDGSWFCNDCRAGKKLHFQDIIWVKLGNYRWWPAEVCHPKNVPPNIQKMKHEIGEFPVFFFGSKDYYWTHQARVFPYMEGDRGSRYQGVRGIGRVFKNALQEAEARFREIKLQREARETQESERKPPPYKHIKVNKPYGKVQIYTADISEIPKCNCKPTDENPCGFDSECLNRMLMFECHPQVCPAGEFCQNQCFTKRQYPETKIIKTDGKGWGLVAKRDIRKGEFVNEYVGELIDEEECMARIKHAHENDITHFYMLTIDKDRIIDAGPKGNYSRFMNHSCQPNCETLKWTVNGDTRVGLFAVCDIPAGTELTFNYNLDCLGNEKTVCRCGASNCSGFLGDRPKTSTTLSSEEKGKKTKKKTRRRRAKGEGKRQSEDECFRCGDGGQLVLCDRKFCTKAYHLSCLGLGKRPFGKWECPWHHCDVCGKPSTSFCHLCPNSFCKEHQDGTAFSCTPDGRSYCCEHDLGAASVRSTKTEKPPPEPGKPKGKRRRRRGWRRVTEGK
FN deposition inh – inhibitors of fibronectin matrix deposition, primary screen, AH1F cells, Alexa488-fibronectin fluorescence, plate reader; AH1F fibroblasts, overnight; inhibition, % at 12.6 µM; 350,000 tested, 0.086% active; AID 743247, 2014;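 active = mean inhibition across replicates of 30% or more, regardless of how many single replicates reach that level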;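 also: positive control wells lacked labelled fibronectin entirely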
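Assay system: AH1F fibroblasts / Quantity: 10000 cells per well / Medium: DMEM plus 2% serum, read in PBS / Reagent: labelled fibronectin 24 nM / Dosing: single dose, pinned / Times: 1 h cell attachment, overnight exposure to compound and label / Signal: fluorescence, ex 485 nm, em 525 nm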
Casp6 inh – human caspase-6 inhibitors, primary screen, biochemical, VEID-R110 fluorescence, single point, set 2; P55212; AID 686996, 2013; 350,000 tested, 0.53% active; inhibition, % at 12.5 µM; purified caspase-6, Z-VEID-R110 cleavage fluorescence;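 active = mean inhibition across replicates at least about 35%, with every replicate also reaching that limit, limit read from the data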;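 also: 0% = median of neutral control wells and 100% = no fluorescence left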
GC-A act – GC-A stimulated cGMP production enhancers – HEK293 GC-A cells, cGMP TR-FRET, EC30 ANP, primary screen; Atrial natriuretic peptide receptor 1 (Homo sapiens), P16066; 0% at EC30 ANP, 100% saturating ANP; activation, % at 10 µM; 370,000 tested, 0.14% active; AID 1671463, 2021; in the data active = activation above about 40%
NPR2 activator – human GC-B receptor activators, primary screen, HEK293 GC-B cells, cGMP TR-FRET, EC30 CNP. Atrial natriuretic peptide receptor 2 (Homo sapiens), P20594. 370,000 tested, 0.11% active. 0% at EC30 CNP, 100% saturating CNP. activation, % at 10 µM;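 active = activation at 10 µM reaching about 35% in either raw or pattern-adjusted values, limit read from the data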
CaV13 ICDI inh – Primary screen for inhibitors of IQ motif and Ca2+-dependent inactivation inhibitor domain binding in CACNA1D, Förster resonance energy transfer in living cells, …. HEK cells, CFP/YFP FRET ICDI-IQ, plate reader, 10 min; percent FRET-ratio fall versus neutral wells. inhibition, % at 12.3 µM. 340,000 tested, 0.098% active;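 active = mean replicate inhibition of at least 30% and at least 1% of replicates passing that level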;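 also: 0% = median of the neutral control wells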
* = called active by the depositor; nt = no result shown; + = active, no number. Compounds with a hit are over-represented: about 0.99% of the library has one in this group of screens.

SMILES | NSD2 HMT inh | FN deposition inh | Casp6 inh | GC-A act | NPR2 activator | CaV13 ICDI inh
O=C(CSc1nc2ccccc2s1)N/N=C/c1ccc(C(=O)O)cc1 | 0 | 35* | 2 | 3 | 3 | -4
O=C1C=C(Nc2ccc(F)cc2)c2ccccc2C1=O | 6 | 5 | 40* | -3 | -6 | -5
Cc1ccc2c(nc3s/c(=C\c4ccc(-c5ccccc5C(=O)O)o4)c(=O)n32)c1C | 10 | -1 | 0 | -1 | -6 | -35
O=C(O)Cc1c[nH]c2cccc(O)c12 | nt | nt | 54* | -2 | -6 | nt
N#Cc1cccc(-c2ccc3c(c2)[C@H]2[C@H](CCN2C(=O)c2ccc4c(c2)OCO4)[C@H](CO)N3)c1 | nt | -8 | -2 | nt | nt | nt
COc1cc(-c2nnc(COC(=O)c3ccc(C)o3)o2)cc(OC)c1OC | 0 | -3 | 35* | 1 | -1 | -5
CCCc1nn(C)c2c(=O)[nH]c(-c3cc(S(=O)(=O)N4CCN(C)CC4)ccc3OCC)nc12 | nt | -8 | 2 | 52* | 58* | -6
Cc1cc(C(=O)Cn2ncc(Cl)c(Cl)c2=O)c(C)n1CC(F)(F)F | 3 | 3 | 3 | 45* | 56* | -3
CN1CCN(C(=O)C[C@H]2CC[C@@H](NC(=O)Cc3ccccn3)[C@@H](CO)O2)CC1 | nt | -10 | 0 | nt | nt | nt
Cc1noc(C)c1S(=O)(=O)N(C)C[C@H]1Oc2c(NC(=O)c3nc4ccccc4s3)cccc2C(=O)N([C@H](C)CO)C[C@H]1C | nt | 15 | nt | nt | nt | nt
S=C(NC1CC1)SCc1ccco1 | -2 | -13 | 53* | 1 | 0 | -2
CCCn1cc(C(CC(=O)O)C(=O)O)c2ccccc21 (stereo unspecified) | 14 | nt | nt | -2 | 1 | -10
CS(=O)(=O)N1C[C@@H]2C(c3ccc(-c4ccc(F)cc4)cc3)[C@H](C1)N2CC1CC1 (stereo partly specified) | nt | 7 | nt | nt | nt | nt
Cn1c(N2CCC(C(N)=O)CC2)nc2c1c(=O)n(Cc1ccc(Cl)cc1)c(=O)n2C | -2 | nt | 1 | -2 | 0 | -8
Cc1ccc(-c2ccc(C(=O)O)o2)cc1Cl | 0 | -14 | -1 | 0 | -4 | -2
COC(=O)CC1C(=O)NCCN1C(=O)CSc1nnnn1-c1ccc(Cl)cc1 (stereo unspecified) | -4 | nt | 50* | 0 | 2 | -6
Cc1cc(=O)[nH]c(SCC(=O)NCc2ccco2)n1 | -4 | nt | nt | -1 | 3 | nt
O=C(COC(=O)/C=C/c1ccco1)Nc1ncc(Cl)cc1Cl | 0 | -6 | 44* | -1 | 2 | -5
CN(C)CC(=O)Nc1ccc2c(c1)[C@@H]1C[C@H](CC(=O)NC3CCCC3)O[C@H](CO)[C@@H]1O2 | nt | -9 | -2 | nt | nt | nt
C=C(C)C(=O)Nc1cccc(C2=NOC3(C2)C[C@H](C(N)=O)N(C(=O)/C=C/C)C3)c1 (stereo partly specified) | nt | -6 | 53* | -1 | -3 | -2
CSCC[C@H](NS(=O)(=O)c1ccc(C(C)=O)cc1)c1nnc2ccccn12 | 21 | -5 | 37* | 3 | 0 | -4
Oc1ccc2c(c1)OCC1(O)Cc3cc(O)c(O)cc3C21 (stereo unspecified) | nt | nt | 31 | 0 | 0 | nt
Cc1ccc(-c2nn3c(C)nnc3s2)cc1NC(=O)c1cccs1 | -1 | nt | nt | -2 | 4 | -7
CCN(CC)c1ccc2cc(S(=O)(=O)c3ccc(Cl)cc3)c(=O)oc2c1 | nt | -2 | 0 | -1 | 10 | +
Cc1noc(C)c1NC(=O)N(C)C[C@@H]1Oc2ccc(N(C)C)cc2C(=O)N([C@H](C)CO)C[C@@H]1C | nt | nt | 0 | nt | nt | nt
SMILES | NSD2 HMT inh | FN deposition inh | Casp6 inh | GC-A act | NPR2 activator | CaV13 ICDI inh
Cc1c(NS(=O)(=O)c2cccc(C(=O)OCC(=O)c3ccc(Cl)cc3)c2)c(=O)n(-c2ccccc2)n1C | -1 | -3 | -1 | 61* | -2 | -1
COc1ccc(NC(=O)CSc2sc3c(O)cc(=O)[nH]c3c2C#N)c(OC)c1 | 47 | 7 | 59* | 0 | -3 | -4
O=C(NCc1nnnn1-c1ccc(Cl)cc1)C1CC(=O)N(c2ccc(F)cc2)C1 (stereo unspecified) | 2 | 3 | 0 | 0 | 4 | 36*
COC(=O)c1ccc(NC(=O)c2ccc(NS(=O)(=O)c3cccc4cccnc34)cc2)cc1 | 0 | nt | nt | nt | nt | nt
CC=Cc1ccc2n(c1=O)C[C@@H]1[C@@H](CO)[C@H](C(=O)NCCc3ccccc3)N(C(=O)CC)[C@H]21 (mixture of isomers) | nt | nt | -1 | nt | nt | nt
Cc1cc(S(=O)(=O)ON2C(=O)c3ccccc3C2=O)ccc1F | 0 | 3 | 2 | 40* | 35 | -15
O=C(NC1Cc2ccccc2C1)[C@H]1N[C@H]2c3ccc(C4=CCCC4)c(=O)n3C[C@H]2[C@@H]1CO | nt | nt | 1 | nt | nt | nt
C[C@H]1CN([C@@H](C)CO)C(=O)Cc2cc(NS(C)(=O)=O)ccc2O[C@H]1CN(C)C(=O)Nc1cccc2ccccc12 | nt | nt | 2 | nt | nt | nt
CC[C@@]1(O)C(=O)OCc2c1cc1n(c2=O)Cc2cc3c(CN(C)C)c(O)ccc3nc2-1 | nt | -12 | -28 | 53* | 14 | -51
CCN(c1ccccc1)S(=O)(=O)c1cc(C(=O)O)ccc1C | + | -23 | nt | -1 | 1 | -5
O=C1OCCC1Sc1nnc(-c2cccc(Br)c2)o1 (stereo unspecified) | -2 | nt | nt | 60* | 37* | -8
Cc1nc2ccc(Br)cc2c(-c2ccccc2)c1C(=O)O | 0 | 0 | 2 | 44* | 17 | -17
CCOc1ccc(C2/C(=C(/O)c3ccccc3)C(=O)C(=O)N2CCCN(C)C)cc1OC (stereo unspecified) | 5 | nt | nt | nt | nt | nt
O=C(CCN1CCN(c2ccccc2)CC1)N/N=C/c1ccc(O)c(O)c1O | 21 | 5 | 65* | -2 | -1 | -2
C[C@@H]1CN([C@H](C)CO)C(=O)c2cccc(NS(=O)(=O)c3cn(C)cn3)c2O[C@H]1CN(C)S(=O)(=O)c1ccccc1 | nt | nt | -1 | nt | nt | nt
Cc1c(NC(=O)CN2C(=O)C3C4C=CC(C4)C3C2=O)c(=O)n(-c2ccccc2)n1C (stereo unspecified) | -1 | nt | nt | 0 | 0 | 0
CN(C=[N+](C)C)c1cccc2c1C(=O)c1ccccc1C2=O | 69* | 4 | nt | 10 | 1 | -6
